Like-named read-outs stand apart in the source and are kept apart here.
Tests used:
[1] = Subgroup analysis for letrozole PK by renal function; format: in vivo, human; conditions: X2107 and MONALEESA-7, no moderate RI available, data on file
[2] = cited from earlier work
[3] = test system: non-cancer subjects; assay: Study A2116: safety; format: in vivo, human; conditions: single 400-mg dose
Procedure, shortened: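 Phase I, open-label, multicenter, parallel-group, two-part study. Single oral 400-mg dose in non-cancer subjects with varying renal impairment vs matched normal-function subjects. Part I enrolled normal function, severe RI and ESRD not on dialysis.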

[4] = test system: plasma protein; conditions: cited from earlier work
[5] = cited from earlier work; remark: listed apart in the source
[6] = pharmacokinetic data; cited from earlier work
[7] = test system: patients with advanced breast cancer; assay: Patient subgroup safety analysis by renal function; format: in vivo, human; conditions: for AEs leading to discontinuations / Dose modifications owing to renal toxicity / Incidence of thrombocytopenia / On-treatment deaths / QT interval prolongation events: ribociclib group
Procedure, shortened: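 Safety by renal function group in X2107, MONALEESA-2, MONALEESA-3 and MONALEESA-7 (NSAI only). Starting dose 600 mg, 3 weeks on/1 week off. Drug-related AEs were managed by reducing to 400 or 200 mg. Patients with severe RI were excluded from these studies.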

[8] = format: in vivo, human; conditions: for Increase in AUCinf compared with normal renal function / Increase in Cmax compared with normal renal function: single 400-mg dose; for Exposure of metabolite higher compared with normal renal function: single 400-mg dose of ribociclib
[9] = baseline eGFR as a continuous covariate; patients; cited from earlier work
[10] = test system: patients with advanced breast cancer; assay: Patient subgroup efficacy analysis; format: in vivo, human; conditions: for PFS HR (95% CI) RIB vs PBO: Cox proportional-hazards model stratified by study; for Median PFS (95% CI): Kaplan–Meier, local investigator's assessment
Procedure, shortened: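 Pooled data: MONALEESA-2 (full analysis set), MONALEESA-3 (first-line patients) and MONALEESA-7 (NSAI only). Starting dose 600 mg, 3 weeks on/1 week off. Severe RI was excluded. PFS by local investigator assessment. Median PFS by Kaplan–Meier; hazard ratio from a Cox proportional-hazards model stratified by study.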

[11] = cited from earlier work; remark: listed apart in the source
[12] = cited from earlier work; remark: listed apart in the source

For `N#Cc1ccc(C(c2ccc(C#N)cc2)n2cncn2)cc1` [letrozole], the “PK between normal renal function and mild RI” value [1] was “comparable PK”.

For `CN(C)C(=O)c1cc2cnc(Nc3ccc(N4CCNCC4)cn3)nc2n1C1CCCC1` [ribociclib], the “Exposure compared with subjects with normal hepatic function” value ([2]; mild hepatic impairment) is listed as “similar”, the “Increase in exposure compared with normal hepatic function” value ([2]; moderate and severe HI) is listed as “approximately 30%” and the “Maximal increase in exposure” value ([2]; severe HI) is listed as 1.3 fold. The “Subjects with at least one AE” value ([3]; all cohorts) was 31.6%, the “Subjects with treatment-related AEs” value ([3]; all cohorts) was 15.8% and the “Changes from baseline in hematology, chemistry, vital signs, or electrocardiograms” value ([3]; any of the cohorts) was “No clinically meaningful changes from baseline”. The Protein binding [4] was 70%, the Mean effective half-life ([5]; at 600 mg) was 33 to 54 h and the “Oral clearance in patients with cancer versus non-cancer subjects” value [5] was “generally lower oral clearance”. The “Dose proportionality of exposure” value ([5]; dose range of 50–1200 mg) was “slightly over-proportional increases in exposure”, the “Time to maximum observed plasma drug concentration” value ([5]; previous PK analyses) was 1 to 5 h and the “Drug–drug interactions with NSAIs (letrozole and anastrozole) or fulvestrant” value [6] was “no drug–drug interactions”. The “Median time to the first dose reduction” value ([7]; across renal function cohorts, patients with dose reductions) was 12.0–12.9 weeks, the “AEs of torsade de pointes” value ([7]; patients with ABC) was “No AEs of torsade de pointes were reported” and the “Median time to first occurrence of QTcF value > 480 ms and an increase from baseline of >60 ms” value ([7]; patients with ABC) was 15 days. For the same molecule, the “AEs leading to discontinuations” value ([7]; mild RI) was 16.0%, the “Dose modifications owing to renal toxicity” value (“Dose modifications owing” for short) ([7]; mild RI) was 2.5% and the Incidence of thrombocytopenia ([7]; mild RI) was 11.0%. The On-treatment deaths ([7]; mild RI) was 1.3%, the “QT interval prolongation events” value ([7]; mild RI) was 10.3% and the “AEs leading to discontinuations” value ([7]; moderate RI) was 25.4%. The “Dose modifications owing” value ([7]; moderate RI) was 3.8%, the Incidence of thrombocytopenia ([7]; moderate RI) was 13.8% and the On-treatment deaths ([7]; moderate RI) was 5.4%. For the same molecule, the “QT interval prolongation events” value ([7]; moderate RI) was 10.0%, the “AEs leading to discontinuations” value ([7]; normal function) was 10.1% and the “Dose modifications owing” value ([7]; normal renal function) was 0.7%. For the same molecule, the Incidence of thrombocytopenia ([7]; normal renal function) was 7.0%, the On-treatment deaths ([7]; normal renal function) was 1.4% and the “QT interval prolongation events” value ([7]; normal renal function) was 6.4%. The “Ae0-144h Geo-mean (amount excreted into the urine from time 0 to 144 h)” value ([8]; ESRD, N = 3, single oral dose of ribociclib at 400 mg, Part I and II) was 8.11 mg, the “Renal clearance as share of the apparent clearance” value ([8]; Study A2116) was “around 5%” and the “Increase in AUCinf compared with normal renal function” value (“Increase in AUCinf” for short) ([8]; mild RI) was 62%. For the same molecule, the “Increase in Cmax compared with normal renal function” value (shortened to “Increase in Cmax”) ([8]; mild RI) was 80%, the “Increase in AUCinf” value ([8]; moderate RI) was 94% and the “Increase in Cmax” value ([8]; moderate RI) was 79%. The “Increase in AUCinf” value ([8]; severe RI) was 167%, the “Increase in Cmax” value ([8]; severe RI) was 130% and the “Effect of RI on PK in covariate analysis” value [9] was “not affected by RI”. For the same molecule, the “PFS HR (95% CI) RIB vs PBO” value ([10]; mild renal impairment) was 0.57, the “Median PFS (95% CI)” value ([10]; mild renal impairment) was 24.8 months and the “PFS HR (95% CI) RIB vs PBO” value ([10]; moderate renal impairment) was 0.64. The “Median PFS (95% CI)” value ([10]; moderate renal impairment) was 22.2 months, the “PFS HR (95% CI) RIB vs PBO” value ([10]; normal renal function) was 0.58 and the “Median PFS (95% CI)” value ([10]; normal renal function) was 23.8 months. The Intestinal excretion [11] was ~8%, the Renal excretion [11] was “around 7%” and the “Contribution of renal clearance, share of overall elimination routes” value ([11]; human absorption, distribution, metabolism, and excretion study) was 7%. The “Hepatic elimination, share of overall pathways” value ([11]; in humans) was 84%.

With `CNC(=O)c1cc2cnc(Nc3ccc(N4CCNCC4)cn3)nc2n1C1CCCC1` [LEQ803] the “Exposure of metabolite higher compared with normal renal function” value ([8]; mild RI) was 32%, the “Exposure of metabolite higher compared with normal renal function” value ([8]; moderate RI) was 47% and the “Exposure of metabolite higher compared with normal renal function” value ([8]; severe RI) was 80%. The “Contribution to the pharmacological activity in vivo” value [12] was “no clinically relevant contribution to the pharmacological activity in vivo”.

From PMC10042892 (Clinical Pharmacokinetics, 2023)
